Series [1] deals with Human immunodeficiency virus 1. Description: Antiviral selectivity against HIV-1 virus; Significant activity. The series is classed as functional, organism-based.
Series [2] can be described thus: Ratio of inhibitory activity of compound to that of substrate activity of dATP against RT M184V enzyme was determined. An outline of the steps: (§1)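 Recombinant HIV-1 RT (wild-type, M184V or M184I) was expressed in E. coli JM109 with 1 mM IPTG for 5 h, then purified on Q and SP columns to >90% purity. Assay used MS2 RNA/22A DNA primer in 50 mM Tris-HCl pH 7.8, 6 mM MgCl2, 150 mM KCl and 0.01% Triton X-100. Synthesis was distributive, with [3H]dATP as the only nucleotide, at 37 °C. Timed aliquots were spotted on DE81 and counted by scintillation. Ki came from the abscissa intercept of the Lineweaver–Burk replot. Ratio was Ki over dATP Km.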

A short description of series [3]: Ratio of inhibitory activity of compound to that of substrate activity of dATP against RT wt enzyme was determined. An outline of the steps: as §1
Series [4] can be described thus: Ratio of inhibitory activity of compound to that of substrate activity of dATP against RT M184I enzyme was determined. An outline of the steps: as §1
For series [5], the system named is Nc1ncnc2c1ncn2[C@H]1C[C@H](O)[C@@H](COP(=O)(O)OP(=O)(O)OP(=O)(O)O)O1. Description: Substrate Activity against HIV-1 reverse transcriptase (RT M184V). The method, boiled down: (§2)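 Purified recombinant HIV-1 RT M184V or M184I was assayed on MS2 RNA/22A primer at 37 °C (pH 7.8 Tris, 6 mM MgCl2, 150 mM KCl, 0.01% Triton X-100) with [3H]dATP as the only nucleotide substrate. Aliquots were taken 4–5 times onto DE81 filters and counted by scintillation. Km was taken from the Lineweaver–Burk plot without inhibitor.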

In series [6] the test system is Human alphaherpesvirus 3. Put plainly: Antiviral selectivity against varicella zoster virus; exhibited wide range selectivity. The series is classed as functional, organism-based.
Series [7] deals with Human gammaherpesvirus 4. Put plainly: Antiviral selectivity against EB virus; exhibited wide range selectivity. The series is classed as functional, organism-based.
Series [8] concerns Human betaherpesvirus 5. Description: Antiviral selectivity against HCMV virus; exhibited wide range selectivity. The series is classed as functional, organism-based.
In series [9] the test system is Human immunodeficiency virus 1. Description: Antiviral selectivity against HIV-1 virus; exhibited wide range selectivity. The series is classed as functional, organism-based.
Series [10] concerns Nc1ncnc2c1ncn2[C@H]1C[C@H](O)[C@@H](COP(=O)(O)OP(=O)(O)OP(=O)(O)O)O1. Description: Substrate Activity against HIV-1 reverse transcriptase (RT M184I). An outline of the steps: as §2
Series [11] concerns Human gammaherpesvirus 4. Put plainly: Antiviral selectivity against […]; Inactive. The series is classed as functional, organism-based.
Series [12] has as its system Human alphaherpesvirus 3. Description: Antiviral selectivity against varicella zoster virus; Inactive. The series is classed as functional, organism-based.
Series [13] deals with Human immunodeficiency virus 1. Description: Antiviral selectivity against HIV-1 virus; Inactive. The series is classed as functional, organism-based.
For series [14], the system named is Human betaherpesvirus 5. Description: Antiviral selectivity against HCMV virus; Inactive. The series is classed as functional, organism-based.

Calls of active or inactive are those of the source. No cut-off for these calls is given here.

Consider `COC(=O)C(C)NP(=O)(OCC1C/C1=C\n1cnc2c(N)ncnc21)Oc1ccccc1` (stereo not given), for which the Anti-HIV activity entry in series [1] is “Significant activity”.

Take `Nc1ncnc2c1ncn2/C=C1/CC1COP(=O)(O)OP(=O)(O)OP(=O)(O)O` (stereo not given): the Ki/Km turned out to be 4.5 in series [2], 0.8 in series [3] and 6.3 in [4].

For orientation: Km means the substrate concentration at which the rate is half of its maximum. On to “Human immunodeficiency virus type 1 reverse transcriptase (Human immunodeficiency virus 1), Q72547 M184V”, for which, in series [5], the Km came to 0.38 µM.

For `Nc1ncnc2c1ncn2[C@H]1CC[C@@H](COP(=O)(O)OP(=O)(O)OP(=O)(O)O)O1`, the Ki/Km in [2] was found to be 1.3; in series [3], 1.2; in series [4], 3.2.

`Nc1ncnc2c1ncn2/C=C1/CC1CO` (stereo not given): the Antiviral selectivity result in [6], in series [7], in [8] and in series [9] was “exhibited wide range selectivity” each time.

As for `Nc1ncnc2c1ncn2/C=C1\CC1COP(=O)(O)OP(=O)(O)OP(=O)(O)O` (stereo not given), the Ki/Km stood at 137 in series [2], 25 in series [3] and 187 in series [4].

Consider “Human immunodeficiency virus type 1 reverse transcriptase (Human immunodeficiency virus 1), Q72547 M184I”, for which the Km in series [10] amounted to 0.38 µM.

As to `Nc1ncnc2c1ncn2/C=C1\CC1CO` (stereo not given), the IA entry in [11], in [12], in series [13] and in [14] was “inactive” in each case.
